The results in this text go back to ChEMBL document CHEMBL5154906, “Design of a Potent, Selective, and Brain-Penetrant Inhibitor of Wnt-Deactivating Enzyme Notum by Optimization of a Crystallographic Fragment Hit” (J Med Chem, 2022).

Each structure is given as a SMILES string.

Series [1] deals with T1, Palmitoleoyl-protein carboxylesterase NOTUM (Homo sapiens, UniProt Q6P988, C330S). The series is described as follows: Inhibition of human Notum (S81 to T451 residues) Cys330Ser mutant expressed in HEK293S cells using OPTS as substrate incubated for 40 mins by fluorescence based assay.
A short description of series [2]: Efflux ratio of apparent permeability from basolateral to apical side over apical to basolateral side in MDCK-MDR1 cells. Particulars: dog; call rule not given here.
Series [3] can be described thus: Metabolic stability in mouse liver microsomes assessed as intrinsic clearance. The series is classed as ADME, Microsome. The note with it: read-out: CLH. In general terms: Liver microsomes are vesicles of endoplasmic reticulum, rich in cytochrome P450 enzymes.
Series [4] can be described thus: Metabolic stability in human liver microsomes assessed as intrinsic clearance. The series is classed as ADME, Microsome. The note with it: read-out: CLH.
Series [5] can be described thus: Metabolic stability in mouse hepatocyte assessed as intrinsic clearance measured per 10^6 cells. The class given is ADME, cell-based. The note with it: hepatocytes, read-out: CLH.
Series [6] addresses T1, Palmitoleoyl-protein carboxylesterase NOTUM. In words: Inhibition of human Notum (S81 to T451 residues) Cys330Ser mutant expressed in HEK293S cells at 100 uM using OPTS as substrate incubated for 40 mins by fluorescence based assay relative to control. The class given is cell-based. In outline: (§1)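 Recombinant human Notum (81–451, Cys330Ser) was the enzyme and OPTS the carboxylesterase substrate. Values are percent inhibition at a single concentration, 10 μM or 100 μM.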

Series [7] shares this target. The series is described as follows: Inhibition of human Notum (S81 to T451 residues) Cys330Ser mutant expressed in HEK293S cells at 10 uM using OPTS as substrate incubated for 40 mins by fluorescence based assay relative to control. The series is classed as cell-based. In outline: as §1
The nature of series [8]: Metabolic stability in rat liver microsomes assessed as intrinsic clearance. The series is classed as ADME, Microsome. Particulars: read-out: CLH.
Series [9] in a line: Metabolic stability in dog liver microsomes assessed as intrinsic clearance. The class given is ADME, Canis lupus familiaris, Microsome. Particulars: read-out: CLH.
Series [10] can be described thus: Drug uptake in mouse assessed as plasma concentration at 30 mg/kg, po administered twice daily for 7 days. The class given is ADME, organism-based. The note with it: in vivo, 168 h, time 7 day. The essentials: (§2)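 Mice received 30 mg/kg orally twice daily, at T = 0 and 9 h, in formulation A (DMSO 2% v/v + 10% v/v Solutol in 1× PBS, 98% v/v). Plasma and brain drug concentrations were followed over time.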

A short description of series [11]: Drug uptake in mouse assessed as brain concentration at 30 mg/kg, po administered twice daily for 7 days. The class given is ADME, organism-based. The note with it: in vivo, 168 h, time 7 day. In outline: as §2
The target in series [12] is Casein kinase I isoform alpha (Homo sapiens) (UniProt P48729). In words: Inhibition of CK1 (unknown origin) at 10 uM relative to control.
Series [13] concerns the target Glycogen synthase kinase-3 (Homo sapiens) (UniProt P49840+P49841). The series is described as follows: Inhibition of GSK3 (unknown origin) at 10 uM relative to control. The series is classed as protein assay.
A further series is described as follows: in vivo. Particulars: Sprague-Dawley, rat, brain, po, 10 mg/kg.
Series [14] in a line: Toxicity in wild type mouse at 30 mg/kg, po administered twice daily for 7 days. The note with it: in vivo, 168 h.
Series [15] is described as follows: Toxicity in aged APP/PS1 mouse at 30 mg/kg, po administered twice daily for 7 days. Particulars: in vivo, 168 h.

T1 sequence (Q6P988 20-496 C330S limits assumed): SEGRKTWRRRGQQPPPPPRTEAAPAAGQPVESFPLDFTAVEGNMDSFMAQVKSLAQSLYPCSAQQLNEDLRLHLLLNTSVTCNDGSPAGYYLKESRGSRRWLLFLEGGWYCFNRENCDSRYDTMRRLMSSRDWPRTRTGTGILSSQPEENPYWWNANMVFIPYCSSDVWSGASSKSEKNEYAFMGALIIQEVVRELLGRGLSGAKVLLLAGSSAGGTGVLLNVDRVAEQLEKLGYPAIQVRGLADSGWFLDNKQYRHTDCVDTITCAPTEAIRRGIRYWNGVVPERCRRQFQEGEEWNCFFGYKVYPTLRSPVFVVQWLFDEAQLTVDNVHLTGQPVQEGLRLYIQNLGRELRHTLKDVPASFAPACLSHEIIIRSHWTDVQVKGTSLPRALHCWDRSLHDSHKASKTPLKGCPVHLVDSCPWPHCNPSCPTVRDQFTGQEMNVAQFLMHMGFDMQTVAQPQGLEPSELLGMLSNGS
Sequence of Casein kinase I isoform alpha (Homo sapiens) (P48729 2-337 limits assumed): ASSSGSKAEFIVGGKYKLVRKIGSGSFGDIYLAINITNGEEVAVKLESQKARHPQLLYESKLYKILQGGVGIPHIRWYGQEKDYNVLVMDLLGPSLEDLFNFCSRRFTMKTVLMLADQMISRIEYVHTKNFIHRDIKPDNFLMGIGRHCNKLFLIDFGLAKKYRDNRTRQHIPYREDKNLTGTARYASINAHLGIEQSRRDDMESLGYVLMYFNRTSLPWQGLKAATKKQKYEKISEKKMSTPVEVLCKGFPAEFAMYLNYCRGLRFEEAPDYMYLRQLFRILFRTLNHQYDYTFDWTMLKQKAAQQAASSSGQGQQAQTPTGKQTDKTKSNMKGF
Sequence of Glycogen synthase kinase-3 (Homo sapiens) (P49840 whole entry, looked up): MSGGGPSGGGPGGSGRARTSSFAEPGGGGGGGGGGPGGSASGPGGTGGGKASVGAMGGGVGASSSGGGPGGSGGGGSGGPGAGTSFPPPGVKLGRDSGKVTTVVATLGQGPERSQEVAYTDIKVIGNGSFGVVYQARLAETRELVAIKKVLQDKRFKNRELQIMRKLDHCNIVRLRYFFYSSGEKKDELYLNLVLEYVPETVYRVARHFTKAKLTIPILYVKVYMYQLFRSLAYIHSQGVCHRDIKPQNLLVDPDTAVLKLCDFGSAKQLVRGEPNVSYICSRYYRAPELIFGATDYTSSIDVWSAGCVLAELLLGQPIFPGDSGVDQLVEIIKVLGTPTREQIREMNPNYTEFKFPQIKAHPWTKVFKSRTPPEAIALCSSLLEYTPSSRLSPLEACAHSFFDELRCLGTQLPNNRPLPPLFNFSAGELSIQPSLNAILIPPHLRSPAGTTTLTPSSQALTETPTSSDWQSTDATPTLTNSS
Sequence of Glycogen synthase kinase-3 (Homo sapiens) (P49841 whole entry, looked up): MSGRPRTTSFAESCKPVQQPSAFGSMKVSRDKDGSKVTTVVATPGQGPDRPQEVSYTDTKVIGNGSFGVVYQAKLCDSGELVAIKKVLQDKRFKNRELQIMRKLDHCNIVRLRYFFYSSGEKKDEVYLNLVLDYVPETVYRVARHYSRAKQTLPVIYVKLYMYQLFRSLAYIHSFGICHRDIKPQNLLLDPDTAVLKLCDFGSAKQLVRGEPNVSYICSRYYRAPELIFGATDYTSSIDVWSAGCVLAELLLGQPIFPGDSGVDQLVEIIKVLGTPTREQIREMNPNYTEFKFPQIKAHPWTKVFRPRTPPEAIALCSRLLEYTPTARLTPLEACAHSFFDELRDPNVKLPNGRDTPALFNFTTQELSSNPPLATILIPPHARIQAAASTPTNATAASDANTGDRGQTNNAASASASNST

The term IC50 denotes the concentration needed to halve the response being measured. Read a low IC50 as greater potency in that assay. In [1], `OCc1cn(-c2ccc3c(c2)OCO3)nn1` gave an IC50 of 28 µM. That is a double-digit micromolar value. With `FC(F)(F)c1c(Cl)cnc(-n2ccnn2)c1Cl`, the Ratio in [2] is on record as 2.5. Regarding `OCc1cn(-c2cccc(Cl)c2Cl)nn1`, the midpoint of inhibition in series [1], the IC50, lay at 5.1 µM.

`OCc1cn(-c2ccc(C(F)(F)F)c(Cl)c2)nn1` showed an IC50 in [1] of 1 µM. On the same count and under the same terms, the same measure for `OCc1cn(-c2cccc(Cl)c2)nn1`: 6.3 µM; for `OCc1cn(-c2cc(Cl)cc(Cl)c2)nn1`: 2.4 µM; for `Cc1ccc(-n2cc(CO)nn2)cc1C`: 0.73 µM. Still for that read-out and setting: the same measure for `OCc1cn(-c2ccccc2F)nn1`: 64 µM; for `OCc1cn(-c2cc(Cl)ccc2Cl)nn1`: 23 µM. Consider `OCc1cn(-c2ccc(Cl)c(C(F)(F)F)c2Cl)nn1`, for which the microsomal CLint was found to be 6.7 µL/min/mg in series [3] and 1.7 µL/min/mg in series [4]. For the same compound, in series [5], the hepatocyte CLint is 48 µL/min/1e6 cells.

The compound `OCc1cn(-c2cccc(C(F)(F)F)c2)nn1` gave an IC50 in series [1] of 2.3 µM.

One may read the inhibition as the change of the read-out against control, counted positive when it falls. Low values mean a response near the control, high ones a response far below the control. As for `OCc1cn(-c2ccc(F)cc2)nn1`, in series [6], the inhibition at 100 µM is 40%. `Cc1cccc(-n2cc(CO)nn2)c1` came in with an inhibition at 10 µM in series [7] of 40%. The term AUC(0-inf) denotes total exposure, with the tail of the curve extrapolated. Consider `FC(F)(F)c1c(Cl)ccc(-n2ccnn2)c1Cl`, for which the microsomal CLint in [3] is 3.2 µL/min/mg; in series [4] it was 1.5 µL/min/mg; in series [8], below 9.6 µL/min/mg; in series [9], 10.8 µL/min/mg. In series [5], the hepatocyte CLint is 19.4 µL/min/1e6 cells. For the same compound, the Cp entry in series [10] is reported as “Active”. Also, the Ct entry in [11] is “Active”. In addition, the inhibition in series [12] and in series [13] was below 50% in each case. In “in vivo”, this compound returned an AUC(0-inf) of 46100 ng·h/mL. The Activity result in series [14] and in series [15] was “Non-Toxic” each time. In series [1], `OCc1cn(-c2ccccc2Cl)nn1` came in with an IC50 of 32 µM.

As for `[2H]c1nnn(-c2ccc(Cl)c(C(F)(F)F)c2Cl)c1[2H]`, the microsomal CLint in series [3] was found to be 5.4 µL/min/mg. With `OCc1cn(-c2ccc(Cl)cc2Cl)nn1`, the IC50 in series [1] turned out to be 5.6 µM. In other words, the single-digit micromolar range. Turning to `OCc1cn(-c2ccc3c(c2)OCCO3)nn1`, in series [1], 32 µM corresponded to half-maximal inhibition (IC50). Same read-out and setting: the same measure for `OCc1cn(-c2ccc(Cl)c(C(F)(F)F)c2)nn1`: 0.065 µM; for `OCc1cn(-c2ccc(C(F)(F)F)cc2)nn1`: 8.8 µM. In turn, `OCc1cn(-c2ccc(Cl)c(Cl)c2)nn1` came in with an IC50 in series [1] of 0.5 µM. Also, the microsomal CLint in series [4] came out at 12 µL/min/mg.
